For 21 compounds, IC50 and Ratio IC50 results are on record in ChEMBL document CHEMBL3593155, “Synthesis and evaluation of N-analogs of 1,2-diarylethane as Helicobacter pylori urease inhibitors” (Bioorg Med Chem, 2015).

Broadly, the IC50 is the point on the concentration scale where inhibition reaches its midpoint.

Molecules are shown by their SMILES.

The target of assay [1] is T1, Urease subunit alpha/Urease subunit beta (Helicobacter pylori (strain ATCC 700392 / 26695) (Campylobacterpylori), UniProt P69996). Briefly: Inhibition of urease in Helicobacter pylori ATCC 43504 assessed as ammonia production incubated for 1.5 hrs prior to testing by indophenol method. In outline: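 Washed cells were sonicated 60 s in water with protease inhibitors. The supernatant was desalted on Sephadex G-25 and stored with equal-volume glycerol at 4 °C. Enzyme was preincubated with compound 1.5 h at room temperature.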
T1 sequence (P69996 whole entry): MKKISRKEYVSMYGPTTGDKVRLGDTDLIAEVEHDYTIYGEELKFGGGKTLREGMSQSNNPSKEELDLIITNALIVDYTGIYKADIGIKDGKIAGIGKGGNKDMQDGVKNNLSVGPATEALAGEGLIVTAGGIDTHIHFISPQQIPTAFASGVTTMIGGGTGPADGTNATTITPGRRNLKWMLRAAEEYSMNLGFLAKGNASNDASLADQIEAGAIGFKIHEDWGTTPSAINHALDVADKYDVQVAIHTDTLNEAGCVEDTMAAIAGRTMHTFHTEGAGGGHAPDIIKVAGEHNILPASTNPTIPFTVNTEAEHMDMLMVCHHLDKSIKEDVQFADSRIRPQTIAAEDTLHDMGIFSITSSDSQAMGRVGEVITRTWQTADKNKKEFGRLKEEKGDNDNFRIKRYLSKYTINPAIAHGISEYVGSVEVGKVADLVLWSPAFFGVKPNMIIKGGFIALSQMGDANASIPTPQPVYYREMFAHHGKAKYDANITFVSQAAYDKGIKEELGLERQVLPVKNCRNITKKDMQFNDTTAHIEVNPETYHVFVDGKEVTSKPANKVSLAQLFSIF
T1 sequence (P14916 whole entry, further chain): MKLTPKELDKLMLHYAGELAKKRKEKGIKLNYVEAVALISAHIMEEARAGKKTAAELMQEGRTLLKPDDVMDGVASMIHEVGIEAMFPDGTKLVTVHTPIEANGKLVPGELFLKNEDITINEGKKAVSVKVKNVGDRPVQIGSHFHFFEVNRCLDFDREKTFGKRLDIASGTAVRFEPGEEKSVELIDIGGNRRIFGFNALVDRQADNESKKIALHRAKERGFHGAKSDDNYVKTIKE

Assay [2] deals with T1, Urease subunit alpha/Urease subunit beta. Briefly: Inhibition of urease isolated from Helicobacter pylori ATCC 43504 assessed as ammonia production incubated for 1.5 hrs prior to testing by indophenol method. The essentials:
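Washed cells were sonicated in water with protease inhibitors, and the supernatant was desalted on Sephadex G-25. This crude urease, mixed with an equal volume of glycerol, was pre-incubated with test compound for 1.5 h at room temperature.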

Assay [3] has as its target T2, Urease subunit alpha/Urease subunit beta (Helicobacter pylori (strain ATCC 700392 / 26695) (Campylobacterpylori)) (UniProt P69996+P14916). Put plainly: Potency index, ratio of AHA IC50 to compound IC50 for urease in Helicobacter pylori ATCC 43504.
In assay [4] the target is T2, Urease subunit alpha/Urease subunit beta (Helicobacter pylori (strain ATCC 700392 / 26695) (Campylobacterpylori)). Briefly: Potency index, ratio of AHA IC50 to compound IC50 for urease isolated from Helicobacter pylori ATCC 4350. Conditions: Helicobacter pylori ATCC 43504.

T2 sequence (P14916 whole entry, looked up): as the sequence (P14916 whole entry, further chain) above
T2 sequence (P69996 whole entry, looked up): as the sequence (P69996 whole entry) above

Regarding `O=[N+]([O-])c1ccc(NCc2ccc(O)cc2)cc1`, the results for the half-inhibitory concentration (IC50) in assay [1] and in assay [2] were 28.1 µM and 8.26 µM, respectively.

For the compound `COc1ccc(CNc2ccc(Cl)cc2)cc1OC`, the IC50 in assay [2] is greater than 500 µM.

With `O=[N+]([O-])c1ccc(CNc2ccc([N+](=O)[O-])cc2)cc1`, the IC50 in assay [1] was 126 µM; in assay [2], 26.3 µM.

`O=[N+]([O-])c1ccccc1CNc1ccc(Cl)cc1`: the half-maximal inhibitory concentration (IC50) in assay [2] was found to be 239 µM.

As to `Clc1ccc(NCc2ccc3c(c2)OCO3)cc1`, the IC50 in assay [2] is greater than 500 µM.

On to `COc1ccc(NCc2cccc([N+](=O)[O-])c2)cc1`, for which the IC50 in assay [2] was 319 µM.

Turning to `CN(C)c1ccc(CNc2ccc(Cl)cc2)cc1`, the IC50 in assay [2] was greater than 500 µM.

As to `CN(C)c1ccc(CNc2cccc([N+](=O)[O-])c2)cc1`, the results for the IC50 in assay [1] and in assay [2] were 72.4 µM and 16.8 µM, respectively.

Take `O=[N+]([O-])c1ccc(NCc2ccc(Cl)cc2)cc1`: the IC50 was determined as 83.8 µM in assay [1] and 19.5 µM in assay [2].

On to `O=[N+]([O-])c1ccc(CNc2cccc(Cl)c2)cc1`, for which, in assay [2], the IC50 turned out to be 236 µM.

With `O=[N+]([O-])c1cccc(NCc2ccc(Cl)cc2)c1`, the half-maximal inhibitory concentration (IC50) in assay [2] amounted to 57.5 µM.

With `O=[N+]([O-])c1ccc(CNc2cccc([N+](=O)[O-])c2)cc1`, in assay [2], the IC50 turned out to be 64.9 µM.

In the case of `COc1ccc(CNc2cccc([N+](=O)[O-])c2)cc1OC`, the IC50 in assay [2] turned out to be 50.4 µM.

Turning to `O=[N+]([O-])c1ccc(NCc2ccc(O)c(O)c2)cc1`, the Ratio IC50 in assay [3] came out at 54; in assay [4], 29. For the same compound, the half-inhibitory concentration (IC50) in assay [1] was found to be 1.92 µM; in assay [2], 0.62 µM.

As for `O=[N+]([O-])c1cccc(NCc2ccc(O)c(O)c2)c1`, the IC50 in assay [1] was found to be 9.52 µM; in assay [2], 2.33 µM.

As for `CC(=O)NO` [ACETOHYDROXAMIC ACID], the IC50 in assay [1] stood at 105 µM; in assay [2] it was 18.4 µM.

As to `O=[N+]([O-])c1cccc(CNc2cccc(Cl)c2)c1`, the IC50 in assay [2] was 410 µM.

`O=[N+]([O-])c1ccccc1NCc1ccc(O)c(O)c1`: the IC50 in assay [2] stood at 45.1 µM.

Consider `COc1ccc(NCc2ccc(Cl)cc2)cc1`, for which the IC50 in assay [2] is greater than 500 µM.

As for `COc1ccc(NCc2ccc(N(C)C)cc2)cc1`, the IC50 in assay [2] is greater than 500 µM.

As to `O=[N+]([O-])c1cccc(CNc2cccc([N+](=O)[O-])c2)c1`, the 50% inhibitory concentration (IC50) in assay [2] worked out at 85 µM.
